In ChEMBL document CHEMBL4725418, “Design, Synthesis, and Structure-Activity Relationship Studies of Dual Inhibitors of Soluble Epoxide Hydrolase and 5-Lipoxygenase” (J Med Chem, 2020):
Values after ≈ are worked out from the molar mass of the structure shown. Active and inactive are the calls of the source. The calls are words filed in the database; no cut-off is given here.

How the values were obtained:
[1] = target: T1, Polyunsaturated fatty acid 5-lipoxygenase (Homo sapiens, UniProt P09917); assay: Inhibition of 5-LOX (unknown origin) expressed in Escherichia coli BL21-(DE3) pre-incubated for 15 mins before AA substrate addition and measured after 10 mins by HPLC/UV assay
T1 sequence (P09917 whole entry): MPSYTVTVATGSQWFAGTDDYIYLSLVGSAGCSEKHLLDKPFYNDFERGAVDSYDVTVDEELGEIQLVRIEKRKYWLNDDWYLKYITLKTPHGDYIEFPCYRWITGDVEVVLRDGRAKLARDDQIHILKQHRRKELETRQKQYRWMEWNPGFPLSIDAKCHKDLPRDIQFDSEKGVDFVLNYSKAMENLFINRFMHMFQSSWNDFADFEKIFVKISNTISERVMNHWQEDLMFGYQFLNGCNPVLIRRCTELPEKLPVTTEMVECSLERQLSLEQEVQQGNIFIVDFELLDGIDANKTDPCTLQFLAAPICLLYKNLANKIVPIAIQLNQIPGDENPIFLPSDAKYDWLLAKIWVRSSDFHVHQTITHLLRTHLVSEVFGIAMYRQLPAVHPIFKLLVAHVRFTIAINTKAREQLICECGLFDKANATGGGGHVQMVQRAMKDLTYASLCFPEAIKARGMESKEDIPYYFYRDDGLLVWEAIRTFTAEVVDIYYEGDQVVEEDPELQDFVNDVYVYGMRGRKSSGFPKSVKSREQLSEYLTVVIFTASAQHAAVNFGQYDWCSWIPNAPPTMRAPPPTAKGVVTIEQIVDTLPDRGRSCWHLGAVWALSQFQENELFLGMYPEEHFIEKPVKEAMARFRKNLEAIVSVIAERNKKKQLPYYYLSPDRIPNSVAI
Method in brief: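 Recombinant 5-LOX activity measured with arachidonic acid as substrate; product formation monitored by HPLC. IC50 from at least three independent determinations (n ≥ 3), reported with 95% confidence interval.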

Mus musculus [2] = assay: Anti-fibrotic activity in C57BL/6 mouse model of unilateral ureter obstruction-induced kidney inflammation and fibrosis assessed as reduction in macrophage infiltration into the obstructed kidney at 3 mg/kg, ip dosed daily for 7 days by F4/80 antibody staining based assay; type: functional, organism-based; conditions: time 7.0 day
Method in brief: (§1)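 Mice with unilateral ureter obstruction to induce kidney inflammation and fibrosis, given compound or vehicle intraperitoneally. Ligated (UUO) and contralateral kidneys taken at day 7. Fibrosis read by AZAN and Sirius Red staining, with Sirius Red imaged under bright and polarized light. Macrophages detected by F4/80 staining, quantified as positive area. Col1a1, FN1, TNFα and Ccl2 mRNA measured in whole-kidney homogenates by real-time qRT-PCR normalized to GAPDH.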

Mus musculus [3] = assay: Anti-fibrotic activity in C57BL/6 mouse model of unilateral ureter obstruction-induced kidney inflammation and fibrosis assessed as reduction in FN1 mRNA expression at 3 mg/kg, ip dosed daily for 7 days by real-time qPCR analysis; type: functional, organism-based; conditions: time 7.0 day; method in brief: as §1
Mus musculus [4] = assay: Anti-fibrotic activity in C57BL/6 mouse model of unilateral ureter obstruction-induced kidney inflammation and fibrosis assessed as inhibition of tubulo-interstitial fibrosis by measuring reduced blue staining of collagen fibers in AZAN-stained sections at 3 mg/kg, ip dosed daily for 7 days by AZAN trichrome staining method; type: functional, organism-based; conditions: time 7.0 day; method in brief: as §1
Mus musculus [5] = assay: Anti-inflammatory activity in C57BL/6 mouse model of unilateral ureter obstruction-induced kidney inflammation and fibrosis assessed as reduction in Ccl2 mRNA expression at 3 mg/kg, ip dosed daily for 7 days by real-time qPCR analysis; type: functional, organism-based; conditions: time 7.0 day; method in brief: as §1
Mus musculus [6] = assay: Anti-fibrotic activity in C57BL/6 mouse model of unilateral ureter obstruction-induced kidney inflammation and fibrosis assessed as inhibition of tubulo-interstitial fibrosis by measuring reduced fibrillar collagen at 3 mg/kg, ip dosed daily for 7 days by Sirius red staining method; type: functional, organism-based; conditions: time 7.0 day; method in brief: as §1
Mus musculus [7] = species: Mus musculus; assay: Inhibition of sEH in naive mouse assessed as increase in plasma EET/DHET ratio level; type: functional
Method in brief: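 Plasma from naive mice given a single oral 3 mg/kg dose analyzed for EET/DHET ratio as a read-out of sEH inhibition.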

Mus musculus [8] = assay: Anti-fibrotic activity in C57BL/6 mouse model of unilateral ureter obstruction-induced kidney inflammation and fibrosis assessed as reduction in Col1a1 mRNA expression at 3 mg/kg, ip dosed daily for 7 days by real-time qPCR analysis; type: functional, organism-based; conditions: time 7.0 day; method in brief: as §1
[9] = Half life in Swiss CD-1 mouse at 3 mg/kg, po administered as single dose by LC-MS analysis; type: ADME, organism-based; conditions: in vivo
Method in brief: (§2)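 Male Swiss CD-1 mice received a single oral dose of 3 mg/kg in 1% methylcellulose/Tween80 (99:1); nine mice treated, three vehicle controls, three mice per time point. Serum analyzed by LC-MS for concentration–time profile.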

[10] = target: T2, Polyunsaturated fatty acid lipoxygenase ALOX15 (Homo sapiens) (UniProt P16050); assay: Activation of 15-LOX in human PMNL pre-incubated for 15 mins before addition of AA and A23187 and measured after 10 mins by HPLC/UV assay; conditions: filed as activator, time 25.0 min
T2 sequence (whole entry): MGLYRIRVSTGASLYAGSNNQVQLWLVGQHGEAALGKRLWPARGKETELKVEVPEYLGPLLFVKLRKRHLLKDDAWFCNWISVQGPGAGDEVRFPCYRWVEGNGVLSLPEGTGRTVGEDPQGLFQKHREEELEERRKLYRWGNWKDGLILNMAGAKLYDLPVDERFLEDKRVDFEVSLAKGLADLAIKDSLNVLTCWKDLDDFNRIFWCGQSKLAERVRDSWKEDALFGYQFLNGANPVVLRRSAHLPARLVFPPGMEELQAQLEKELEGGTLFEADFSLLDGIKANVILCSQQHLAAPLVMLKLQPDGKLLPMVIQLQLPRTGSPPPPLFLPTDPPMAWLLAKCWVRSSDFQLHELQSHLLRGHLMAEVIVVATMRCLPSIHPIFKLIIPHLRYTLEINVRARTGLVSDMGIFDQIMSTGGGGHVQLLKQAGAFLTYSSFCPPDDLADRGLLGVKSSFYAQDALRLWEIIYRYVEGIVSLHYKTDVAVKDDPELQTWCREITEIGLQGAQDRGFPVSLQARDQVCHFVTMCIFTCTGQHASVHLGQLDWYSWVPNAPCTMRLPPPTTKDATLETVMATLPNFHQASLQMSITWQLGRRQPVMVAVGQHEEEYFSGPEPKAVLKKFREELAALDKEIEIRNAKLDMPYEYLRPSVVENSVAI

[11] = Cmax in Swiss CD-1 mouse at 3 mg/kg, po administered as single dose by LC-MS analysis; type: ADME, organism-based; parameters: route oral, dose 3 mg/kg; conditions: in vivo; method in brief: as §2
Mus musculus [12] = assay: Anti-inflammatory activity in C57BL/6 mouse model of unilateral ureter obstruction-induced kidney inflammation and fibrosis assessed as reduction in TNFalpha mRNA expression at 3 mg/kg, ip dosed daily for 7 days by real-time qPCR analysis; type: functional, organism-based; conditions: time 7.0 day; method in brief: as §1
[13] = target: T1, Polyunsaturated fatty acid 5-lipoxygenase; assay: Inhibition of 5-LOX in human PMNL assessed as reduction in 5-HETE and LTB4 formation pre-incubated for 15 mins before addition of AA and A23187 and measured after 10 mins by HPLC/UV assay
[14] = Solubility in pH 7.4 DPBS buffer; type: physicochemical
[15] = T>IC50 in Swiss CD-1 mouse at 3 mg/kg, po administered as single dose by LC-MS analysis; type: ADME, organism-based; conditions: in vivo; method in brief: as §2

IC50 [1]: 110 nM
half-life [9]: 1.3 h
Activity [10]: Active
Cmax [11]: 700 nM
IC50 [13]: 210 nM
solubility [14]: 3 µM (≈ 1.43 µg/mL)
T>IC50 [15]: 3 h
SMILES: C[C@H](C#Cc1cccc(C(=O)NCCC(c2ccc(F)cc2)c2ccc(F)cc2)c1)N(O)C(N)=O
Activity (Mus musculus [2]): Active
Activity (Mus musculus [3]): Active
Activity (Mus musculus [4]): Active
Activity (Mus musculus [5]): Active
Activity (Mus musculus [6]): Active
Activity (Mus musculus [7]): Active
Activity (Mus musculus [8]): Active
Activity (Mus musculus [12]): Active
